Series [1] is described as follows: Active metabolite of ifosfamide determined in humans; A-Active. It counts as ADME. Particulars: human; call rule not given here.
Series [2] can be described thus: Metabolite of ifosfamide determined in urine; NF-Not found. It counts as ADME, tissue-based. Particulars: human.
Series [3] is described as follows: Portion of holoxan excreted in the form of the metabolite from 1500 mL of urine on day 9 was determined in embryonal rhabdomyosarcoma patients treated with ifosfamide. Particulars: human, in vivo. Type of series: ADME, tissue-based. In outline:
(§1)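 Patients received ifosfamide at 2 g per day for 10 days, and daily urine was collected. Urine from days 1 and 2 was dropped because it had been stored at room temperature. Solids were centrifuged off. Supernatant was examined by 31P NMR, and amounts were taken from the electronically integrated spectra.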

Series [4] can be described thus: Portion of holoxan excreted in the form of the metabolite from 1600 mL of urine on day 10 was determined in embryonal rhabdomyosarcoma patients treated with ifosfamide. Type of series: ADME, tissue-based. The note with it: human, in vivo. In outline: as §1
A short description of series [5]: Portion of holoxan excreted in the form of the metabolite from 1700 mL of urine on day 5 was determined in embryonal rhabdomyosarcoma patients treated with ifosfamide. The note with it: human, in vivo. Type of series: ADME, tissue-based. In outline: as §1
A short description of series [6]: Portion of holoxan excreted in the form of the metabolite from 2310 mL of urine on day 4 was determined in embryonal rhabdomyosarcoma patients treated with ifosfamide. Type of series: ADME, tissue-based. The note with it: human, in vivo. In outline:
as §1

Series [7] is described as follows: Quantity of the metabolite found in the urine of the embryonal rhabdomyosarcoma patients treated with ifosfamide from 1200 mL of urine tested on day 3. It counts as ADME, tissue-based. The note with it: human. In outline:
as §1

A short description of series [8]: Portion of holoxan excreted in the form of the metabolite from 1200 mL of urine on day 3 was determined in embryonal rhabdomyosarcoma patients treated with ifosfamide. The note with it: human, in vivo. It counts as ADME. In outline:
as §1

Series [9] can be described thus: Portion of holoxan excreted in the form of the metabolite from 1300 mL of urine on day 6 was determined in embryonal rhabdomyosarcoma patients treated with ifosfamide. Type of series: ADME. The note with it: human, in vivo. The method, boiled down:
as §1

Series [10] in a line: Portion of holoxan excreted in the form of the metabolite from 1300 mL of urine on day 8 was determined in embryonal rhabdomyosarcoma patients treated with ifosfamide. Particulars: human, in vivo. Type of series: ADME. In outline: as §1
Series [11] is described as follows: Quantity of the metabolite found in the urine of the embryonal rhabdomyosarcoma patients treated with ifosfamide from 1200 mL of urine tested on day 7. It counts as ADME. The note with it: human. In outline:
as §1

The nature of series [12]: Quantity of the metabolite found in the urine of the embryonal rhabdomyosarcoma patients treated with ifosfamide from 1300 mL of urine tested on day 6. It counts as ADME. The note with it: human. In outline: as §1
A short description of series [13]: Quantity of the metabolite found in the urine of the embryonal rhabdomyosarcoma patients treated with ifosfamide from 1300 mL of urine tested on day 8. Type of series: ADME, tissue-based. Particulars: human. In outline:
as §1

Series [14] in a line: Quantity of the metabolite found in the urine of the embryonal rhabdomyosarcoma patients treated with ifosfamide from 1500 mL of urine tested on day 9. Particulars: human. It counts as ADME. The method, boiled down:
as §1

The nature of series [15]: Quantity of the metabolite found in the urine of the embryonal rhabdomyosarcoma patients treated with ifosfamide from 1600 mL of urine tested on day 10. Type of series: ADME. The note with it: human. The method, boiled down:
as §1

The nature of series [16]: Quantity of the metabolite found in the urine of the embryonal rhabdomyosarcoma patients treated with ifosfamide from 1700 mL of urine tested on day 5. Type of series: ADME. The note with it: human. The method, boiled down:
as §1

Series [17] in a line: Quantity of the metabolite found in the urine of the embryonal rhabdomyosarcoma patients treated with ifosfamide from 2310 mL of urine tested on day 4. It counts as ADME. The note with it: human. In outline:
as §1

The nature of series [18]: Portion of holoxan excreted in the form of the metabolite from 1200 mL of urine on day 7 was determined in embryonal rhabdomyosarcoma patients treated with ifosfamide. Type of series: ADME. The note with it: human, in vivo. In outline:
as §1

Series [19] can be described thus: Percent ratio of the enantiomeric form (+)R extracted from the urine of alveolar rhabdomyosarcoma patients was determined. Type of series: ADME, tissue-based. The note with it: human. In outline: (§2)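 Patients were dosed with ifosfamide at 2 g per day for 10 days. Solids were centrifuged out of the urine. The supernatant was extracted with chloroform and with ethyl acetate before the enantiomeric composition was determined, because signals of parent drug and metabolite overlapped in crude concentrated urine.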

The nature of series [20]: Percent ratio of the enantiomeric form (-)S extracted from the urine of alveolar rhabdomyosarcoma patients was determined. Type of series: ADME, tissue-based. The note with it: human. The method, boiled down:
as §2

Series [21] in a line: Percent ratio of the enantiomeric form (-)S extracted from the urine of embryonal rhabdomyosarcoma patients was determined. The note with it: human. Type of series: ADME, tissue-based. In outline: as §2
Series [22] in a line: Percent ratio of the enantiomeric form (+)R extracted from the urine of embryonal rhabdomyosarcoma patients was determined. Type of series: ADME. The note with it: human. The method, boiled down:
as §2

For `O=P(O)(NCCCl)NCCCl` [PALIFOSFAMIDE], the Activity result in series [1] was “Active”; in series [2] it was “Not found”.
In the same order, the values of `O=CCCOP(=O)(NCCCl)NCCCl` are “Active” and “Not found”.
Turning to `O=C(O)CCOP(=O)(NCCCl)NCCCl`, the Excretion in series [3] is listed as 100%; in series [4], 61%; in series [5] it was 40.2%; in series [6] it was 65.5%; in series [8] it was 39.8%; in [9] it was 91.5%. Further, the values for the Excretion in [10] and in series [18] were 61.7% and 74%, respectively. Besides, the Quantity in series [7] came out at 70 mg; in series [11], 312 mg; in series [12] it was 348 mg; in series [13], 56 mg; in series [14] it was 186 mg; in series [15] it was 130 mg. The values for the Quantity in series [16] and in [17] were 70 mg and 62 mg, respectively.
For the molecule `O=C1CCOP(=O)(NCCCl)N1CCCl` (stereo not drawn) [4-KETOIFOSFAMIDE], the Excretion in series [3] amounted to 100%; in [4], 61%; in series [5], 40.2%; in series [6] it was 65.5%; in series [8], 39.8%; in series [9] it was 91.5%. In addition, the Excretion in [10] worked out at 61.7%; in series [18], 74%. The Quantity amounted to 44 mg in series [7]; 84 mg in series [11]; 136 mg in series [12]; 78 mg in series [13]; 24 mg in series [14]; 66 mg in series [15]. Further, the Quantity in series [16] is 81 mg; in series [17], 34 mg.
Consider `O=P1(NCCCl)NCCCO1` (stereo not drawn), for which the Excretion was 100% in series [3]; 61% in series [4]; 40.2% in [5]; 65.5% in series [6]; 39.8% in series [8]; 91.5% in series [9]. The Excretion is recorded as 61.7% in series [10] and 74% in [18]. For the same molecule, the Extraction in [19] came to 72%; in [20] it was 28%; in series [21], 55%; in series [22] it was 45%. Further, the Quantity in series [7] turned out to be 198 mg; in series [11], 348 mg; in [12] it was 434 mg; in series [13], 338 mg; in series [14] it was 310 mg; in series [15] it was 320 mg. Further, the Quantity in series [16] was 258 mg; in [17], 432 mg.
`O=P1(NCCCl)OCCC(O)N1CCCl` (stereo not drawn) [ALDOIFOSFAMIDE]: the Activity result in series [1] is “Active”; in [2] it was “Not found”.
As to `O=P1(NCCCl)OCCCN1CCCl` (stereo not drawn) [IFOSFAMIDE], the Excretion in series [3] was 100%; in series [4], 61%; in series [5] it was 40.2%; in series [6], 65.5%; in series [8] it was 39.8%; in series [9], 91.5%. In addition, the figures for the Excretion in [10] and in series [18] were 61.7% and 74%, respectively. For the same molecule, the Extraction in series [19] came out at 57%; in [20], 43%; in [21] it was 45%; in [22], 55%. Moreover, the Quantity in series [7] stood at 348 mg; in [11] it was 432 mg; in series [12], 500 mg; in series [13], 494 mg; in series [14], 1100 mg; in series [15], 421 mg. Moreover, the Quantity in series [16] was found to be 200 mg; in series [17], 442 mg.
As for `NP1(=O)OCCCN1CCCl` (stereo not drawn), the Excretion was 100% in [3]; 61% in [4]; 40.2% in series [5]; 65.5% in series [6]; 39.8% in series [8]; 91.5% in series [9]. In addition, the figures for the Excretion in series [10] and in [18] were 61.7% and 74%, respectively. The Extraction in [19] stood at 13%; in [20] it was 87%; in [21] it was 73%; in series [22], 27%. Moreover, the Quantity in series [7] turned out to be 64 mg; in series [11] it was 180 mg; in [12] it was 243 mg; in series [13], 130 mg; in series [14], 231 mg; in series [15], 160 mg. The values for the Quantity in series [16] and in series [17] were 95 mg and 163 mg, respectively.

The record behind these values is ChEMBL document CHEMBL1122297, “Stereospecific synthesis of chiral metabolites of ifosfamide and their determination in the urine” (J Med Chem, 1983).
